Results from ChEMBL document CHEMBL1147169, “From pyrroles to 1-oxo-2,3,4,9-tetrahydro-1H-beta-carbolines: a new class of orally bioavailable mGluR1 antagonists” (Bioorg Med Chem Lett, 2007).

Key:
[1] = target: Metabotropic glutamate receptor 1 (Rattus norvegicus, UniProt P23385); experiment: Antagonist activity at rat mGluR1a expressed in CHO cells assessed as inhibition of intracellular calcium ion mobilization by FLIPR assay; format: functional, cell-based
[2] = Oral bioavailability in rat; format: ADME, organism-based; settings: in vivo
[3] = Cmax in rat; format: ADME, organism-based; settings: in vivo
Procedure, shortened: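 Maximum plasma concentration (ng/ml) measured after oral administration in rat.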

[4] = Plasma clearance in rat; format: ADME, organism-based
[5] = Oral bioavailability in rat at 5 mg/kg, po; format: ADME, organism-based; settings: in vivo
[6] = Oral bioavailability in rat at 1 mg/kg, po; format: ADME, organism-based; settings: in vivo
Mus musculus [7] = experiment: Reduction of inflammatory pain in early phase of formalin-induced mouse at 30 mg/kg, po; format: ADME, organism-based; parameters: dose 30 mg/kg, route oral; settings: in vivo
Procedure, shortened: (§1)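 Mice given compound po at 10 or 30 mg/kg, 30 min before 20 µl 1% formalin into left hind paw; nociceptive behaviour time (s) scored in early phase (0–5 min) and late phase (20–60 min); n = 8-19; significance p < 0.05 / p < 0.01 versus vehicle.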

Mus musculus [8] = experiment: Reduction of inflammatory pain in late phase of formalin-induced mouse at 10 mg/kg, po; format: ADME, organism-based; parameters: dose 10 mg/kg, route oral; settings: in vivo; procedure, shortened: as §1
Mus musculus [9] = experiment: Reduction of inflammatory pain in late phase of formalin-induced mouse at 30 mg/kg, po; format: ADME, organism-based; parameters: dose 30 mg/kg, route oral; settings: in vivo; procedure, shortened: as §1
Rattus norvegicus = experiment: Ratio of drug level in rat from brain to plasma at 3 mg/kg, iv after 1 hr; settings: in vivo

Chain of Metabotropic glutamate receptor 1 (P23385 whole entry): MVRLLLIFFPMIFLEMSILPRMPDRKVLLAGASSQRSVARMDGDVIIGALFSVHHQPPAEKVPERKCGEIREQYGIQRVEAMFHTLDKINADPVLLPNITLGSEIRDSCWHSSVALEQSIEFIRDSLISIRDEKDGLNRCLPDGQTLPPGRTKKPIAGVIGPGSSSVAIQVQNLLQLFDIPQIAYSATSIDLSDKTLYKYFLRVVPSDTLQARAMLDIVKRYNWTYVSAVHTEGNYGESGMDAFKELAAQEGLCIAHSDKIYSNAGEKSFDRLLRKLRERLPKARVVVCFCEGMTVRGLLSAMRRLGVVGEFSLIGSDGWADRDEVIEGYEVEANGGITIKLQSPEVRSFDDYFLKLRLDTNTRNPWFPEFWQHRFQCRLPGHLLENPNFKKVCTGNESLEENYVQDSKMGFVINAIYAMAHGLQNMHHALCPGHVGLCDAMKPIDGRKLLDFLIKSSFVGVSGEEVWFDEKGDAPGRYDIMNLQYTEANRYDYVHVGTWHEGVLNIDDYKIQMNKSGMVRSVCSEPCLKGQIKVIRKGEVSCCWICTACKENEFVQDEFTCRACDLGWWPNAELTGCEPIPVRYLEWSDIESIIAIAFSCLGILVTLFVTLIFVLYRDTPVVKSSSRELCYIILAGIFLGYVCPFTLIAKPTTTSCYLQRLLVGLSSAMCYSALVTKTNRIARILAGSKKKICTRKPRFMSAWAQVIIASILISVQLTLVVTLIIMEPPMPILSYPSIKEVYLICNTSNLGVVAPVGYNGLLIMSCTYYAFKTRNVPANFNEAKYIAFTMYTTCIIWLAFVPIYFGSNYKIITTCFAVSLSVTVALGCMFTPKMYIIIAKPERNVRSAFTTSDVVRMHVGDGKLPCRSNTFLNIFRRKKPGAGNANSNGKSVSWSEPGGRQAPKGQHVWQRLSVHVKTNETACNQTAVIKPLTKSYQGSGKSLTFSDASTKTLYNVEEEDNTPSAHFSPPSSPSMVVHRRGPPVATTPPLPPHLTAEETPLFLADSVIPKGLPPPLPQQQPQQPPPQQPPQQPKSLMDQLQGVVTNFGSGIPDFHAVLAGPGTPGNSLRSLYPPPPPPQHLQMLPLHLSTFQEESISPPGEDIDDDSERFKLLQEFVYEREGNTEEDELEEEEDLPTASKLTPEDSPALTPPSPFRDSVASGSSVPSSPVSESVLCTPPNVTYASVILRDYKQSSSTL

## O=C1NCCc2c1[nH]c1cccc(OCc3ccccc3)c21
[1]
  IC50: 3980 nM

## O=C1NCCc2c1[nH]c1ccc(O)cc21
[1]
  IC50: > 10000 nM

## c1ccc(COc2ccc3c(c2)C2CCNCC2N3)cc1 (centres undefined)
[1]
  IC50: > 10000 nM

## O=C(NC12CC3CC(CC(C3)C1)C2)c1ccc2[nH]c3c(c2c1)CCNC3=O
[1]
  IC50: 71 nM
[2]
  bioavailability: 12%
[3]
  Cmax: 37 ng/mL
[4]
  clearance: 54 mL/min/kg

## O=C1NCCc2c1[nH]c1ccc(OCc3ccccc3)cc21
[1]
  IC50: 104 nM
[5]
  bioavailability: 9%
[6]
  bioavailability: 0%
[3]
  Cmax: 145 ng/mL

## O=C1NCCc2c1[nH]c1ccc(OCC3CCCCC3)cc21
[1]
  IC50: 5560 nM

## O=C1NCCC2c3cc(OCc4ccccc4)ccc3NC12 (centres undefined)
[1]
  IC50: 1670 nM

## O=C1NCc2c1[nH]c1ccc(OCc3ccccc3)cc21
[1]
  IC50: 683 nM

## CC(Oc1ccc2[nH]c3c(c2c1)CCNC3=O)C(C)(C)C (centres undefined)
[1]
  IC50: 239 nM

## O=C1CCCc2c1[nH]c1ccc(OCc3ccccc3)cc21
[1]
  IC50: > 10000 nM

## Cc1cc2[nH]c3c(c2cc1OCc1ccccc1)CCNC3=O
[1]
  IC50: 167 nM
[2]
  bioavailability: 36%
Mus musculus [7]
  Activity: Active
Mus musculus [8]
  Activity: Active
Mus musculus [9]
  Activity: Active
Rattus norvegicus
  Ratio: 6.1
[3]
  Cmax: 264 ng/mL

## c1ccc(COc2ccc3[nH]c4c(c3c2)CCNC4)cc1
[1]
  IC50: > 10000 nM

## CC(Oc1ccc2[nH]c3c(c2c1)CCNC3=O)c1ccccc1 (centres undefined)
[1]
  IC50: 380 nM

## O=C(NC1C2CC3CC(C2)CC1C3)c1ccc2[nH]c3c(c2c1)CCNC3=O (centres undefined)
[1]
  IC50: 93 nM

## CC(N(C)C(=O)c1ccc2[nH]c3c(c2c1)CCNC3=O)C(C)(C)C (centres undefined)
[1]
  IC50: 120 nM

## O=C(NC1CC2CCC1C2)c1ccc2[nH]c3c(c2c1)CCNC3=O (centres undefined)
[1]
  IC50: 226 nM

## CCCOC(=O)c1[nH]c(C)c(C(=O)O[C@@H](C)C(C)(C)C)c1C
[1]
  IC50: 16 nM

## COc1ccc2[nH]c3c(c2c1)CCNC3=O
[1]
  IC50: > 10000 nM

## CC(NC(=O)c1ccc2[nH]c3c(c2c1)CCNC3=O)C(C)(C)C (centres undefined)
[1]
  IC50: > 10000 nM

## O=C1NCCc2c1[nH]c1cc(OCc3ccccc3)ccc21
[1]
  IC50: 2850 nM

## O=C(Nc1ccccc1)c1ccc2[nH]c3c(c2c1)CCNC3=O
[1]
  IC50: 1040 nM

## O=C(NCC12CC3CC(CC(C3)C1)C2)c1ccc2[nH]c3c(c2c1)CCNC3=O
[1]
  IC50: 312 nM

## O=C1NN=CC2c3cc(OCc4ccccc4)ccc3NC12 (centres undefined)
[1]
  IC50: 1020 nM

## O=C1NCCc2c1[nH]c1ccc(NC(=O)C34CC5CC(CC(C5)C3)C4)cc21
[1]
  IC50: 71 nM
[4]
  clearance: 52 mL/min/kg

## O=C(Nc1ccc2[nH]c3c(c2c1)CCNC3=O)NC12CC3CC(CC(C3)C1)C2
[1]
  IC50: 4660 nM

## O=C1NCCc2c1[nH]c1ccc(Oc3ccccc3)cc21
[1]
  IC50: 4070 nM
